Published values from different studies.
Lines come from different studies, so protocols differ.
Read-out: DPPH scavenging

COc1cc(C=CC(=O)CC(c2ccc(N(C)C)cc2)n2ccnc2)ccc1O (stereo not drawn)  inhibition (100 µg/mL): 73.5%
Cc1ccc(C(C)C)cc1NC(=O)COC(=O)c1ccc(O)cc1  inhibition (100 µg/mL): 1.7%
Oc1ccc(Br)cc1C=NCCN1CCOCC1  inhibition (absorbance; 40 µM): 10.1%
Cc1ccc(N(O)N=Nc2ccc(S(=O)(=O)Nc3cc(C)on3)cc2)cc1  inhibition (absorbance; 240 µg/mL): 29.7%
Cc1ccc(C(C)C)cc1NC(=O)COC(=O)/C=C/c1ccc(O)cc1  inhibition (100 µg/mL): 8.51%
CCN(O)N=Nc1ccc(S(=O)(=O)Nc2nccs2)cc1  inhibition (absorbance; 240 µg/mL): 25.2%
COc1cc(C=Cc2cc(-c3ccc(N(C)C)cc3)nc(O)n2)ccc1O  inhibition (25 µg/mL): 46.6%
CCN(O)N=Nc1ccc(S(=O)(=O)Nc2cc(C)on2)cc1  inhibition (absorbance; 300 µg/mL): 40.5%
Cc1ccc(C(C)C)cc1NC(=O)COC(=O)/C=C/c1ccccc1O  inhibition (100 µg/mL): 1.15%
COc1cc(C=CC(=O)CC(c2ccc([N+](=O)[O-])cc2)n2ccnc2)ccc1O (stereo not drawn)  inhibition (12.5 µg/mL): 37.1%
O=C1O[C@H]([C@@H](O)CO)C(O)=C1O  inhibition (absorbance; 40 µM): 41.6%
COc1cc(C=Cc2cc(-c3ccccc3)nc(O)n2)ccc1O  inhibition (100 µg/mL): 73.6%
CCCN(O)N=Nc1ccc(S(=O)(=O)Nc2cc(C)on2)cc1  inhibition (absorbance; 180 µg/mL): 22.8%
O=C1O[C@H]([C@@H](O)CO)C(O)=C1O  inhibition (50 µg/mL): 77.6%
Cc1ccc(C(C)C)cc1NC(=O)COC(=O)c1cccc(O)c1  inhibition (100 µg/mL): 25.2%
CCN(O)N=Nc1ccc(S(=O)(=O)Nc2onc(C)c2C)cc1  inhibition (absorbance; 60 µg/mL): 10.9%
CC1(C)CC[C@]2(C(=O)O)CC[C@]3(C)C(=CC[C@@H]4[C@@]5(C)CC[C@H](O)C(C)(C)[C@@H]5CC[C@]43C)[C@@H]2C1  inhibition (100 µg/mL): 95.6%
Cc1cc(NS(=O)(=O)c2ccc(N=NN(O)c3ccccc3)cc2)no1  inhibition (absorbance; 240 µg/mL): 33.7%
